Test results reported in paper PMC5538437 (Genes & Development, 2017).

Tests used:
[1] = tested on: R-Luc-6xMS2-A95-MALAT1 reporter; experiment: Tethering assay, R-Luc-6xMS2-A95-MALAT1 reporter, HEK293T cells; format: cell-based, human; details: MS2-HA-GYF2, HEK293T cells
How it was run: (§1)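 HEK293T cells transfected with 0.25 µg F-Luc-GFP control plasmid, 0.5 µg R-Luc-6xMS2-A95-MALAT1 reporter (or R-Luc-A95-MALAT1, lacking MS2 sites), 0.25 µg GFP-MBP, and 0.3 µg MS2-HA or 1 µg MS2-HA-GYF2 (wild type or canonical mutant) plasmid. Dual luciferase read 2 d post-transfection. R-Luc normalized to F-Luc, set to 100% for MS2-HA. Mean ± SD of three independent experiments.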

[2] = tested on: R-Luc-ARE-A90-MALAT1 reporter; format: cell-based, human; details: λN-HA-TTPΔNIM with GFP-GYF2 and/or λN-HA-4EHP, GYF1/2-null HEK293T cells
How it was run: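 Wild-type and GYF1/2-null HEK293T cells received 1 µg R-Luc-ARE-A90-MALAT1 reporter and 0.25 µg F-Luc-GFP control. Where indicated, they also received 50 ng λN-HA-TTPΔNIM, 0.2 µg GFP-MBP, 1 µg GFP-GYF2 (wild type or C*) and 0.5 µg λN-HA-4EHP. Dual luciferase was measured 2 d post-transfection. R-Luc/F-Luc was set to 100% without TTP for each cell line.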

[3] = tested on: endogenous GYF1; experiment: Pull-down of GYF1 by tagged 4EHP in HEK293T cells; format: binding, human; details: V5-SBP-4EHP, Western blot
[4] = tested on: endogenous GYF2; experiment: Pull-down of GYF2 by tagged 4EHP in HEK293T cells; format: binding, human; details: Western blot
How it was run: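 Streptavidin pull-downs used HEK293T lysates containing RNase A and expressed V5-SBP-4EHP, wild type or mutants. V5-SBP-MBP was the negative control. Inputs (1–1.5%) and bound fractions (up to 30% for GYF2) were analysed by Western blot with anti-V5 and anti-GYF2 antibodies, using ECL detection.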

[5] = target: T1, 4EHP RE-LL–4E-BP1 complex (Homo sapiens, UniProt O60573, E149L/R103L); experiment: Competition assay, preassembled 4EHP RE-LL–4E-BP1 complex; format: biochemical; details: after 60 min of incubation with equimolar GYF2 fragment
T1 sequence (O60573 52-234 R103L/E149L): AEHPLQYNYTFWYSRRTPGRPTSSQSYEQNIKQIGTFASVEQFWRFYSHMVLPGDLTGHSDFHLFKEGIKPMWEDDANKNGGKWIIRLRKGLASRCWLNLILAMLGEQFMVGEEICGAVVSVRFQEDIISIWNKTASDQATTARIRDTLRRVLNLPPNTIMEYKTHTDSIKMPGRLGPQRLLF

[6] = target: T2, 4EHP–GYF2 (35–105) complex (Homo sapiens, UniProt O60573+Q6Y7W6); experiment: ITC, m7GpppG cap analog vs 4EHP–GYF2 complex; format: binding; details: 20 mM HEPES pH 7.5, 200 mM NaCl
T2 sequence (O60573 52-234): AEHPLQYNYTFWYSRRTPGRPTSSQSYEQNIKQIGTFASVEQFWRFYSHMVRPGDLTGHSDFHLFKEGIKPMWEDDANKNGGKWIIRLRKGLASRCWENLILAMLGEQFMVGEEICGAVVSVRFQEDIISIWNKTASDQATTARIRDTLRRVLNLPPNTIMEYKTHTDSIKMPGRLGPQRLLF
T2 sequence (Q6Y7W6 35-105 partner limits assumed): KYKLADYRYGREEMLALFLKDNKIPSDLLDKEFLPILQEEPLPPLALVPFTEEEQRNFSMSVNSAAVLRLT

[7] = target: T3, 4EHP–4E-BP1 complex (Homo sapiens, UniProt O60573); experiment: Competition assay, preassembled 4EHP–4E-BP1 complex; format: biochemical; details: competition assay with equimolar GYF2 fragment
T3 sequence (O60573 52-234): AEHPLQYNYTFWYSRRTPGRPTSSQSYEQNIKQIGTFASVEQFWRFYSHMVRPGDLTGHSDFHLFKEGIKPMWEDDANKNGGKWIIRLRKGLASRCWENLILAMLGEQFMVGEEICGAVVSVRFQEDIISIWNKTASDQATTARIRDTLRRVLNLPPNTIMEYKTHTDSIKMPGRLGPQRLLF

[8] = tested on: R-Luc-5BoxB-A95-MALAT1 reporter; format: cell-based, human; details: λN-HA-4EHP with GFP-MBP or GFP-GYF2, GYF1/2-null HEK293T cells
How it was run: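 GYF1/2-null and control HEK293T cells were seeded at 0.6 × 10^6 cells per well and lipofected. Each well received 0.25 µg F-Luc-GFP control, 0.5 µg R-Luc-5BoxB-A95-MALAT1 reporter, and 0.3 µg λN-HA or 0.7 µg λN-HA-4EHP. Cells also got 0.25 µg GFP-MBP, 1.8 µg GFP-GYF2 wild type or 1.2 µg C* mutant. Luciferases were read after 2 d. R-Luc/F-Luc was set to 100% for λN-HA. Mean ± SD, three independent experiments.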

[9] = tested on: R-Luc-A95-MALAT1 reporter; experiment: Tethering assay, reporter lacking the MS2-binding sites; format: cell-based, human; details: MS2-HA-GYF2, HEK293T cells
How it was run: as §1

GYF2 C: GYF2 residues K35–K54, canonical 4EHP-binding region (KYKLADYRYGREEMLALFLK; UniProt Q6Y7W6 35-54, looked up, fragment)
repression of MS2 reporter expression [1]: still repressed the expression of the R-Luc-6xMS2-A95-MALAT1 reporter as efficiently as wild-type GYF2
TTP-mediated repression of the ARE reporter, GYF1/2-null cells [2]: No restoration was observed

B1: 4EHP RE-LL: 4EHP R103L, E149L; auxiliary surface mutant (protein)
chain: MNNKFDALKDDDSGDHDQNEENSTQKDGEKEKTERDKNQSSSKRKAVVPGPAEHPLQYNYTFWYSRRTPGRPTSSQSYEQNIKQIGTFASVEQFWRFYSHMVLPGDLTGHSDFHLFKEGIKPMWEDDANKNGGKWIIRLRKGLASRCWLNLILAMLGEQFMVGEEICGAVVSVRFQEDIISIWNKTASDQATTARIRDTLRRVLNLPPNTIMEYKTHTDSIKMPGRLGPQRLLFQNLWKPRLNVP
binding to endogenous GYF1 [3]: disrupted binding to endogenous GYF1
binding to endogenous GYF2 [4]: strongly reduced binding to endogenous GYF2

B2: GYF2 C+L+NC+A: GYF2 residues K35–T105, complete 4EHP-binding region (peptide)
chain: KYKLADYRYGREEMLALFLKDNKIPSDLLDKEFLPILQEEPLPPLALVPFTEEEQRNFSMSVNSAAVLRLT
modifications: left off: MBP, N-terminal, state not stated | GB1, C-terminal, kept
4E-BP1 displaced from 4EHP RE-LL [5]: 40%
effect on 4EHP's affinity for the m7GpppG cap analog [6]: did not increase the affinity of 4EHP for an m^7GpppG cap analog

B3: GYF2: Hs GIGYF2 Q6Y7W6-1, full-length (1–1299) (protein)
chain: MAAETQTLNFGPEWLRALSSGGSITSPPLSPALPKYKLADYRYGREEMLALFLKDNKIPSDLLDKEFLPILQEEPLPPLALVPFTEEEQRNFSMSVNSAAVLRLTGRGGGGTVVGAPRGRSSSRGRGRGRGECGFYQRSFDEVEGVFGRGGGREMHRSQSWEERGDRRFEKPGRKDVGRPNFEEGGPTSVGRKHEFIRSESENWRIFREEQNGEDEDGGWRLAGSRRDGERWRPHSPDGPRSAGWREHMERRRRFEFDFRDRDDERGYRRVRSGSGSIDDDRDSLPEWCLEDAEEEMGTFDSSGAFLSLKKVQKEPIPEEQEMDFRPVDEGEECSDSEGSHNEEAKEPDKTNKKEGEKTDRVGVEASEETPQTSSSSARPGTPSDHQSQEASQFERKDEPKTEQTEKAEEETRMENSLPAKVPSRGDEMVADVQQPLSQIPSDTASPLLILPPPVPNPSPTLRPVETPVVGAPGMGSVSTEPDDEEGLKHLEQQAEKMVAYLQDSALDDERLASKLQEHRAKGVSIPLMHEAMQKWYYKDPQGEIQGPFNNQEMAEWFQAGYFTMSLLVKRACDESFQPLGDIMKMWGRVPFSPGPAPPPHMGELDQERLTRQQELTALYQMQHLQYQQFLIQQQYAQVLAQQQKAALSSQQQQQLALLLQQFQTLKMRISDQNIIPSVTRSVSVPDTGSIWELQPTASQPTVWEGGSVWDLPLDTTTPGPALEQLQQLEKAKAAKLEQERREAEMRAKREEEERKRQEELRRQQEEILRRQQEEERKRREEEELARRKQEEALRRQREQEIALRRQREEEERQQQEEALRRLEERRREEEERRKQEELLRKQEEEAAKWAREEEEAQRRLEENRLRMEEEAARLRHEEEERKRKELEVQRQKELMRQRQQQQEALRRLQQQQQQQQLAQMKLPSSSTWGQQSNTTACQSQATLSLAEIQKLEEERERQLREEQRRQQRELMKALQQQQQQQQQKLSGWGNVSKPSGTTKSLLEIQQEEARQMQKQQQQQQQHQQPNRARNNTHSNLHTSIGNSVWGSINTGPPNQWASDLVSSIWSNADTKNSNMGFWDDAVKEVGPRNSTNKNKNNASLSKSVGVSNRQNKKVEEEEKLLKLFQGVNKAQDGFTQWCEQMLHALNTANNLDVPTFVSFLKEVESPYEVHDYIRAYLGDTSEAKEFAKQFLERRAKQKANQQRQQQQLPQQQQQQPPQQPPQQPQQQDSVWGMNHSTLHSVFQTNQSNNQQSNFEAVQSGKKKKKQKMVRADPSLLGFSVNASSERLNMGEIETLDDY
competitive advantage over 4E-BP1 for binding to 4EHP [7]: the auxiliary sequences afford GYF2 a competitive advantage over 4E-BP1 for binding to 4EHP
repression of MS2 reporter expression [1]: repressed mRNA reporter expression in tethering assays
repression of tethered reporter by 4EHP in GYF1/2-null cells [8]: restored by transient expression of wild-type GFP-tagged GYF2
effect on reporter lacking the MS2-binding sites [9]: did not repress a reporter lacking the MS2-binding sites
